The list is not random: actives were taken first. Their share in the collection is about 2.9%.
5HT1a ag: activates the human 5-HT1a serotonin receptor. P08908. CHO 5-HT1a Ga15 NFAT-bla reporter, FRET ratio; 0% basal, 100% maximal reference agonist. activation, % at 10 µM. hit rate 0.56% among 65,000;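 active = activation above the screen-wide mean activation plus 3 SD, cut at about 19% in these data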;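 also: 0% = DMSO wells and 100% = 5-CT at EC100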
5HT1E ag: agonists of human 5-HT1E serotonin receptor; P28566; CHO 5-HT1E Ga15 NFAT-bla reporter, FRET; 0% DMSO wells, 100% control agonist wells; activation, % at 6 µM; hit rate 0.69% among 65,000;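 active = activation above a set limit, the screen-wide mean activation plus 3 SD, cut at about 8.5% in these data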;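 also: 100% = positive control agonist at 1 µM giving full maximal response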
Target sequence (P28566 whole entry, looked up): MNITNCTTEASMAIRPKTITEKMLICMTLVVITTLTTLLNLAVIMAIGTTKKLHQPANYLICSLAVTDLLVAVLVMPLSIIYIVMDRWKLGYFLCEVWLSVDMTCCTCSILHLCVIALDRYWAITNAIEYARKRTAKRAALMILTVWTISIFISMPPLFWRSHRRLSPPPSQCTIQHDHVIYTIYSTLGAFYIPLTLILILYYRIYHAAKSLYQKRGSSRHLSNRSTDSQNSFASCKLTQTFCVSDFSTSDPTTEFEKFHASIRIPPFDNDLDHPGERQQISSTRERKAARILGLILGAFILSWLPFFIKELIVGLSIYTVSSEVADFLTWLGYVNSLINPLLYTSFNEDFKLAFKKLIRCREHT
HTR1E antagonist: 5-HT1E (human) receptor antagonism | P28566 | CHO 5-HT1E Ga15 NFAT-bla reporter, FRET, antagonist | inhibition, % at 6 µM | hit rate 0.99% among 65,000 | AID 571;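 active = inhibition above a set limit, the mean inhibition across every tested compound plus 3 SD, cut at about 29% in these data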;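 also: signal is the 460 over 535 nm emission ratio of beta-lactamase substrate; 0% = agonist plus DMSO wells and 100% = wells without agonist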
5-HT1A blocker: antagonists of human 5-HT1a serotonin receptor; P08908; CHO 5-HT1a Ga15 NFAT-bla reporter, antagonist mode; inhibition, % at 10 µM; hit rate 0.68% among 62,000; AID 612;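 active = inhibition above the mean of all tested compounds plus 3 SD, cut at about 43% in these data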;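 also: receptor stimulated by 5-CT agonist at 100 nM near EC80; beta-lactamase reporter measured by ratiometric fluorescence of a cleavable substrate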
SKBR3 24h inh: SK-BR-3 proliferation inhibitors. AID 847. SK-BR-3 viability, CellTiter-Glo ATP luminescence, 24 h; active compounds read low. viability, % at 10 µM. hit rate 0.47% among 41,000;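 active = viability at or below the median of all test compounds minus 3 SD, in both replicates if run twice, cut at about 45% in these data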;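 also: 100% = median untreated cell wells and 0% = median positive control drug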
HEK293 NFkB inh: lowers PMA/ionomycin-induced NF-kB signal in HEK293 cells | HEK-293 NF-kB luciferase reporter, luminescence | inhibition, % at 3 µM | hit rate 0.21% among 62,000 | AID 465;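 active = inhibition above the mean of all tested compounds plus 3 SD, cut at about 40% in these data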;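 also: 0% = stimulated DMSO wells and 100% = 10 µM reference inhibitor 5653914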
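System – HEK-293 cells with stable firefly luciferase reporter driven by four HIV NF-kB elements · Doses – one dose, 3 µM · Schedule – 1 h compound pre-incubation, 16 h PMA/ionomycin at 37 °C · Technique – luminescence from luciferase substrate reagent · Measure – percent inhibition normalized per plate to DMSO and reference-inhibitor controls · Replicates – tested once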
Numbers without * were called inactive.

`CCOc1ccc(-c2cc(C(=O)O)c3ccccc3n2)c(OCC)c1` gave 5HT1a ag -0.3, 5HT1E ag 0.1, HTR1E antagonist 9.0, 5-HT1A blocker 18.5 and HEK293 NFkB inh 41.9*.
For COc1ccc(Cn2nnnc2C(c2cccs2)N2CCN(c3ccccc3)CC2)cc1 (stereo not drawn) the results were 5HT1a ag -1.1, 5HT1E ag -0.4, HTR1E antagonist 7.2, 5-HT1A blocker 43.9*, SKBR3 24h inh 82.6 and HEK293 NFkB inh 8.1.
`CS(=O)(=O)c1ncc(Cl)c(C(=O)Nc2ccc(N3CCOCC3)cc2)n1` gave 5HT1a ag -2.2, 5HT1E ag 1.1, HTR1E antagonist 82.2*, 5-HT1A blocker 80.7*, SKBR3 24h inh 69.8 and HEK293 NFkB inh 5.0.
For CS(=O)(=O)n1nc(OC(=O)c2cccc3ccccc23)cc1N the results were 5HT1a ag -1.9, 5HT1E ag -0.6, HTR1E antagonist -1.7, 5-HT1A blocker 42.8*, SKBR3 24h inh 42.4* and HEK293 NFkB inh 14.8.
Screening COc1cccc(C2=CC(c3ccc(C)cc3)n3ncnc3N2)c1 (stereo not drawn) returned 5HT1a ag -0.1, 5HT1E ag -0.4, HTR1E antagonist 29.3*, 5-HT1A blocker 29.0, SKBR3 24h inh 81.3 and HEK293 NFkB inh 7.6.
CC#CCN(CC#CC)S(=O)(=O)c1ccc(-n2cnnn2)c(OC)c1 was read as 5HT1a ag 1.8, 5HT1E ag 0.6, HTR1E antagonist 4.6, 5-HT1A blocker 25.9, SKBR3 24h inh 81.8 and HEK293 NFkB inh 11.0.
Screening CC1CCN(c2oc(Cc3cccc4ccccc34)nc2C#N)CC1 returned 5HT1a ag -0.5, 5HT1E ag -0.5, HTR1E antagonist 12.2, 5-HT1A blocker 18.0, SKBR3 24h inh 93.1 and HEK293 NFkB inh 16.4.
Screening O=C(O)C1CCCN(S(=O)(=O)c2ccc(Cl)s2)C1 (stereo not drawn) returned 5HT1a ag 0.1, 5HT1E ag 0.9, HTR1E antagonist -8.2, 5-HT1A blocker 6.3 and HEK293 NFkB inh 16.3.
CC(C)n1c2ccccc2c2nc3ccccc3nc21 was read as 5HT1a ag 5.2, 5HT1E ag 0.1, HTR1E antagonist 32.3*, 5-HT1A blocker 5.9, SKBR3 24h inh 92.6 and HEK293 NFkB inh 21.1.
For CCc1nnc(NC(=O)CSc2nnc(CNc3ccc(Cl)cc3)o2)s1 the results were 5HT1a ag -2.9, 5HT1E ag 0.4, HTR1E antagonist 4.5, 5-HT1A blocker 2.2, SKBR3 24h inh 86.6 and HEK293 NFkB inh -0.2.
For COc1ccc2nc(C)c(C(=O)OCCN(C)C)cc2c1 the results were 5HT1a ag -2.7, 5HT1E ag 0.2, HTR1E antagonist 7.7, 5-HT1A blocker 13.3, SKBR3 24h inh 103.8 and HEK293 NFkB inh -5.4.
CC1CCN(Cc2nc3c(c(=O)n(C)c(=O)n3C)n2CCN2CCOCC2)CC1 was read as 5HT1a ag 0.8, 5HT1E ag -0.5, HTR1E antagonist 0.2, 5-HT1A blocker 11.6, SKBR3 24h inh 97.4 and HEK293 NFkB inh 20.9.
For CCN(CC)c1ccc2cc(-c3nc4ccccc4n3C)c(=O)oc2c1 the results were 5HT1a ag 16.5, 5HT1E ag 6.8, HTR1E antagonist 81.8*, 5-HT1A blocker 53.8* and HEK293 NFkB inh 39.9*.
For COc1ccccc1NC(=O)COc1ccc(CO)cc1Cl the results were 5HT1a ag 0.5, 5HT1E ag -0.2, HTR1E antagonist -5.7, 5-HT1A blocker 8.3, SKBR3 24h inh 84.4 and HEK293 NFkB inh 6.9.
`N#C/C(=C\c1ccc[nH]1)S(=O)(=O)c1ccccc1` gave 5HT1a ag -2.0, 5HT1E ag -1.6, HTR1E antagonist 0.9, 5-HT1A blocker 1.7, SKBR3 24h inh 84.2 and HEK293 NFkB inh 22.0.
CSc1nc2ccccc2n1CC(=O)Nc1ccccc1 was read as 5HT1a ag -1.0, 5HT1E ag -1.1, HTR1E antagonist 1.9, 5-HT1A blocker 15.4 and HEK293 NFkB inh 10.2.
Screening COc1cccc(N2CCN(C(=O)c3ccc(=O)oc3)CC2C)c1 (stereo not drawn) returned 5HT1a ag 1.8, 5HT1E ag 11.5*, HTR1E antagonist 0.7 and SKBR3 24h inh 87.1.
Screening O=C(NCc1nc2ccccc2[nH]1)c1cc2ccccc2oc1=O returned 5HT1a ag 1.1, 5HT1E ag -0.1, HTR1E antagonist 12.1, 5-HT1A blocker -7.1 and HEK293 NFkB inh 8.6.
COc1ccc(CN2C(=O)NC3(CCCCCC3)C2=O)cc1F was read as 5HT1a ag -2.4, 5HT1E ag -0.1, HTR1E antagonist 1.6, 5-HT1A blocker -2.9 and HEK293 NFkB inh 10.4.
For Cc1ccc2c(c1)[nH]c1c(N3CCN(Cc4ccccc4)CC3)ncnc12 the results were 5HT1a ag -1.2, 5HT1E ag 0.8, HTR1E antagonist 8.6, 5-HT1A blocker 23.9, SKBR3 24h inh 64.1 and HEK293 NFkB inh 10.4.
O=C(Nc1ccc(F)cc1)N1CCN(c2nc3ccccc3s2)CC1 was read as 5HT1a ag 1.3, 5HT1E ag 11.5*, HTR1E antagonist -12.5, 5-HT1A blocker -6.0, SKBR3 24h inh 41.4* and HEK293 NFkB inh 26.3.
For CCCCC(c1nnnn1C1CCCC1)N1CCN(C2CCCCC2)CC1 (stereo not drawn) the results were 5HT1a ag -0.8, 5HT1E ag -0.2, HTR1E antagonist 4.9, 5-HT1A blocker 50.2*, SKBR3 24h inh 79.2 and HEK293 NFkB inh 6.7.
For CCCC(=O)N=C1SC2CS(=O)(=O)CC2N1c1ccc(C(C)=O)cc1 (stereo not drawn) the results were 5HT1a ag 0.5, 5HT1E ag -1.5, HTR1E antagonist -0.3, 5-HT1A blocker -6.3, SKBR3 24h inh 95.1 and HEK293 NFkB inh -7.4.
For CCOc1ccc(CCNC(=O)C2CCCN(C(=O)N(C)C)C2)cc1OCC (stereo not drawn) the results were 5HT1a ag -2.5, 5HT1E ag 0.3, HTR1E antagonist -5.3, 5-HT1A blocker 0.9 and HEK293 NFkB inh -1.3.
`O=C(CCSc1nnc2scc(-c3ccccc3)n12)NCc1ccc2c(c1)OCO2` gave 5HT1a ag 1.1, 5HT1E ag -1.1, HTR1E antagonist 17.9, 5-HT1A blocker 3.2, SKBR3 24h inh 109.3 and HEK293 NFkB inh 5.5.
COC(=O)c1ccc(-c2sc3nc(N4CCOCC4)c4c(c3c2N)CCCC4)o1 was read as 5HT1a ag 25.5*, 5HT1E ag 5.4, HTR1E antagonist 11.8 and SKBR3 24h inh 87.0.
`CCN(CC)c1ccc2cc(-c3nc4ccccc4[nH]3)c(=O)oc2c1` gave 5HT1a ag -6.4, 5HT1E ag -0.4, HTR1E antagonist 49.2*, 5-HT1A blocker 26.8, SKBR3 24h inh 41.5* and HEK293 NFkB inh 3.4.

Bioassay records from PubChem.
